Values after ≈ are worked out from the molar mass of the structure shown.

The text below walks through data of ChEMBL document CHEMBL1153876, “Synthesis of some N-substituted nitroimidazole derivatives as potential antioxidant and antifungal agents” (2009).

A short description of experiment [1]: Antioxidant activity assessed as inhibition of Fe2+-induced lipid peroxidation after 15 to 60 mins by TBARS assay relative to control. Type of experiment: functional. Also on record: concentration or dose not given beside the values. In a few lines:
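Substrate: egg yolk lipoprotein suspension, made by homogenising yolk with an equal volume of phosphate buffer pH 7.4. Compounds were added as 10^-3 mol/mL solution, with 0.7% FeSO4·7H2O to start non-enzymatic peroxidation, at 37 °C. Controls were Fe only and a blank with neither Fe nor compound; tocopheryl acetate was the reference. The supernatant was heated with acidic thiobarbituric acid at 95 °C for 1 h, extracted into n-butanol–pyridine 15:1, and read by optical density.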

Another experiment concerns Sydowia polyspora. In words: Antifungal activity against Sclerophoma pityophila after 12 days. Type of experiment: functional. Particulars: for EC50: Sydowia polyspora, 288 h, read-out: ED50 (the source's name). The method in brief:
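Agar dilution on S. pityophila S 231: nine concentrations in geometric progression, 25 to 5000 ppm, in malt agar (1.5% agar, 4% malt extract), 90 mm dishes, three replicate plates each. Centrally inoculated with 5-mm disc from submargin of 10-day-old culture; 22 ± 1 °C, dark, up to 12 days. Growth rate versus compound-free plates gives ED50/ED100; non-growing inocula transferred to fresh agar to assess viability (LD).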

`O=C(Cn1cnc([N+](=O)[O-])c1[N+](=O)[O-])c1ccccc1`: the Activity in experiment [1] worked out at 34.5%.

Take `Cc1ccccc1Nc1nc(C)n(CC(=O)c2ccc(Cl)cc2)c1[N+](=O)[O-]`: the Activity in experiment [1] amounted to 12.2%.

For `Cc1ccccc1Nc1nc(C)n(CC(=O)c2ccccc2)c1[N+](=O)[O-]`, the Activity in experiment [1] is -354%. On to `Cc1ccccc1Nc1ncn(CC(=O)c2ccccc2)c1[N+](=O)[O-]`, for which, in experiment [1], the Activity is 1.2%. On the same count and under the same terms, the same measure for `Cc1nc([N+](=O)[O-])c([N+](=O)[O-])n1CC(=O)c1ccccc1`: 26.4%.

On to `Cc1nc(N2CCCCC2)c([N+](=O)[O-])n1CC(=O)c1ccc(Cl)cc1`, for which, in the experiment on Sydowia polyspora, the ED100 is on record as under 25 ppm, the LD is recorded as under 5000 ppm and the EC50 is under 25 µg/mL. For the same compound, in experiment [1], the Activity came to 36.9%. For `Cc1nc(N2CCCC2)c([N+](=O)[O-])n1CC(=O)c1ccc(Cl)cc1`, in that order: over 5000 ppm, under 5000 ppm, over 5000 µg/mL and 20.8%. Turning to `Cc1nc(N2CCOCC2)c([N+](=O)[O-])n1CC(=O)c1ccccc1`, the Activity in experiment [1] came to 39.9%.

`O=C(Cn1cnc(N2CCOCC2)c1[N+](=O)[O-])c1ccc(Cl)cc1`: the Activity in experiment [1] came to 21%. Regarding `O=C(Cn1cnc(N2CCCC2)c1[N+](=O)[O-])c1ccccc1`, in experiment [1], the Activity came out at 44.2%. Turning to `O=C(Cn1cnc([N+](=O)[O-])c1[N+](=O)[O-])c1ccc(Cl)cc1`, in the experiment with Sydowia polyspora, the ED100 is over 5000 ppm, the LD is on record as under 5000 ppm and the EC50 was 1000 µg/mL (≈ 3220 µM). The Activity in experiment [1] worked out at 60%. With `Cc1nc([N+](=O)[O-])c([N+](=O)[O-])n1CC(=O)c1ccc(Cl)cc1`, in the experiment with Sydowia polyspora, the ED100 is on record as over 5000 ppm, the LD is on record as under 5000 ppm and the EC50 turned out to be 500 µg/mL (≈ 1540 µM). The Activity in experiment [1] worked out at 57.6%.

Turning to `Cc1nc(N2CCOCC2)c([N+](=O)[O-])n1CC(=O)c1ccc(Cl)cc1`, the Activity in experiment [1] came to 30.1%.

Take `O=C(Cn1cnc(N2CCOCC2)c1[N+](=O)[O-])c1ccccc1`: in the experiment on Sydowia polyspora, the ED100 is on record as under 25 ppm, the LD is given as under 5000 ppm and the EC50 is under 25 µg/mL. Besides, the Activity in experiment [1] is 56.3%. On to `Cc1nc(N2CCN(C)CC2)c([N+](=O)[O-])n1CC(=O)c1ccccc1`, for which, in experiment [1], the Activity turned out to be 13%.

For `Cc1nc(N2CCCCC2)c([N+](=O)[O-])n1CC(=O)c1ccccc1`, in the experiment with Sydowia polyspora, the ED100 was over 5000 ppm, the LD is on record as under 5000 ppm and the EC50 was over 5000 µg/mL. Also, in experiment [1], the Activity was found to be 48.6%. As for `Cc1nc(N2CCN(C)CC2)c([N+](=O)[O-])n1CC(=O)c1ccc(Cl)cc1`, in experiment [1], the Activity is 37.1%. Still for that read-out and setting: to `CC(=O)Cn1c(C)nc(N2CCOCC2)c1[N+](=O)[O-]` belongs 23.1%; to `O=[N+]([O-])c1c(N2CCOCC2)ncn1CC(O)CCl` (configuration not stated), 51.6%. The same measure, in the same setting: the same measure for `CC(=O)Oc1c(C)c(C)c2c(c1C)CCC(C)(CCC[C@H](C)CCC[C@H](C)CCCC(C)C)O2` (some centres not stated): 17.8%. On the same count and under the same terms, to `CN1CCN(c2ncn(CC(O)CCl)c2[N+](=O)[O-])CC1` (configuration not stated) belongs 39.1%. In the case of `CC(=O)Cn1c(C)nc(Nc2ccccc2)c1[N+](=O)[O-]`, the Activity in experiment [1] stood at 15.1%. `Cc1ccccc1Nc1ncn(CC(=O)c2ccc(Cl)cc2)c1[N+](=O)[O-]`: the Activity in experiment [1] was -35.3%. Still for that read-out and setting: the same measure for `Cc1nc(N2CCCC2)c([N+](=O)[O-])n1CC(=O)c1ccccc1`: 45.2%.
